In brackets after ≈: the same amount, converted by molar mass. Activity calls are given as the source filed them. The calls are words filed in the database; no cut-off is given here.
Tested on: not listed separately
Assay: Selectivity index, ratio of IC50 for human KB cells to IC50 for Plasmodium falciparum W2
Type: toxicity, cell-based
Conditions: KB cells versus Plasmodium falciparum W2, read-out: Ratio IC50
Summary of the method: (§1)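 Plasmodium falciparum clones were assayed in vitro: D6 (chloroquine-sensitive) and W2 (chloroquine-resistant). IC50 is in μg/mL. The selectivity index is the ratio of the antimalarial to the cytotoxic activity.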
`CCC[C@@H](OC(C)=O)C1=C(Br)C(=C(Br)Br)OC1=O` showed a selectivity ratio of less than 1.

Tested on: Penicillium oxalicum
Assay: Antimicrobial activity against Penicillium oxalicum at 5 ug
Type: functional
Conditions: read-out: IZ
Summary of the method: (§2)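 Direct bioautography: each compound is spotted onto TLC plates and the solvent evaporated. The test organism is then grown directly on the plate. Growth inhibition is scored at the spot as active (+) or very active (++). Where a number is given, it is the radius in mm of the inhibition zone around the spot.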
With `CCC[C@@H](OC(C)=O)C1=C(Br)C(=C(Br)Br)OC1=O` the zone of inhibition at 5 µg/disc was 14 mm.

Tested on: Penicillium oxalicum
Assay: Antimicrobial activity against Penicillium oxalicum at 10 ug
Type: functional
Conditions: read-out: IZ
Summary of the method: as §2
`CCC[C@@H](OC(C)=O)C1=C(Br)C(=C(Br)Br)OC1=O` showed a zone of inhibition at 10 µg/disc of 12 mm.

Tested on: not listed separately
Assay: Selectivity index, ratio of IC50 for human KB cells to IC50 for Plasmodium falciparum D6
Type: toxicity, cell-based
Conditions: KB cells versus Plasmodium falciparum D6, read-out: Ratio IC50
Summary of the method: as §1
For `CCC[C@@H](OC(C)=O)C1=C(Br)C(=C(Br)Br)OC1=O`, the selectivity ratio was less than 1.

Target: Human immunodeficiency virus type 1 reverse transcriptase (Human immunodeficiency virus 1, UniProt Q72547)
Assay: Inhibition of HIV1 RT at 200 uM
Conditions: not given
Summary of the method: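 HIV-1 reverse transcriptase inhibition was measured in an ELISA-based system.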
`CCC[C@@H](OC(C)=O)C1=C(Br)C(=C(Br)Br)OC1=O` gave an IC50 of 700 µM.

Tested on: Micrococcus luteus
Assay: Antimicrobial activity against Micrococcus luteus at 0.1 ug
Type: functional, organism-based
Conditions: not given
Summary of the method: as §2
In the case of `CCC[C@@H](OC(C)=O)C1=C(Br)C(=C(Br)Br)OC1=O`, the Activity is reported as “Active”.

Tested on: KB
Assay: Cytotoxicity against human KB cells
Type: functional
Conditions: read-out: ED50 (the source's name)
`CCC[C@@H](OC(C)=O)C1=C(Br)C(=C(Br)Br)OC1=O` showed an EC50 of 0.3 µg/mL (≈ 0.671 µM).

Tested on: Escherichia coli
Assay: Antimicrobial activity against Escherichia coli at 1 ug
Type: functional, organism-based
Conditions: not given
Summary of the method: as §2
With `CCC[C@@H](OC(C)=O)C1=C(Br)C(=C(Br)Br)OC1=O` the Activity was “inactive”.

Tested on: ZR-75-1
Assay: Cytotoxicity against human ZR-75-1 cells
Type: functional
Conditions: read-out: ED50 (the source's name)
In the case of `CCC[C@@H](OC(C)=O)C1=C(Br)C(=C(Br)Br)OC1=O`, the EC50 is reported as less than 0.1 µg/mL.

Tested on: KB
Assay: Cytotoxicity against vinblastine-sensitive human KB cells
Type: functional
Conditions: read-out: ED50 (the source's name)
`CCC[C@@H](OC(C)=O)C1=C(Br)C(=C(Br)Br)OC1=O` gave an EC50 of 0.5 µg/mL (≈ 1.12 µM).

Tested on: Escherichia coli
Assay: Antimicrobial activity against Escherichia coli at 10 ug
Type: functional, organism-based
Conditions: not given
Summary of the method: as §2
With `CCC[C@@H](OC(C)=O)C1=C(Br)C(=C(Br)Br)OC1=O` the Activity was “Active”.

Tested on: Micrococcus luteus
Assay: Antimicrobial activity against Micrococcus luteus at 1 ug
Type: functional, organism-based
Conditions: not given
Summary of the method: as §2
With `CCC[C@@H](OC(C)=O)C1=C(Br)C(=C(Br)Br)OC1=O` the Activity was “Active”.

Tested on: Lu1
Assay: Cytotoxicity against human Lu1 cells
Type: functional
Conditions: read-out: ED50 (the source's name)
In the case of `CCC[C@@H](OC(C)=O)C1=C(Br)C(=C(Br)Br)OC1=O`, the EC50 is reported as 1.1 µg/mL (≈ 2.46 µM).

Tested on: Penicillium oxalicum
Assay: Antimicrobial activity against Penicillium oxalicum at 0.1 ug
Type: functional
Conditions: read-out: IZ
Summary of the method: as §2
Work on `CCC[C@@H](OC(C)=O)C1=C(Br)C(=C(Br)Br)OC1=O` yielded a zone of inhibition at 0.1 µg/disc of 6 mm.

Tested on: Plasmodium falciparum
Assay: Antimalarial activity against chloroquine-resistant Plasmodium falciparum W2
Type: functional, organism-based
Conditions: not given
Summary of the method: (§3)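 In vitro growth inhibition of Plasmodium falciparum clones D6 (chloroquine-sensitive) and W2 (chloroquine-resistant); IC50 reported in μg/mL.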
For `CCC[C@@H](OC(C)=O)C1=C(Br)C(=C(Br)Br)OC1=O`, the IC50 was 9.1 µg/mL (≈ 20.4 µM).

Tested on: Penicillium oxalicum
Assay: Antimicrobial activity against Penicillium oxalicum at 0.01 ug
Type: functional
Conditions: read-out: IZ
Summary of the method: as §2
`CCC[C@@H](OC(C)=O)C1=C(Br)C(=C(Br)Br)OC1=O` gave a zone of inhibition at 0.01 µg/disc of 3 mm.

Tested on: Micrococcus luteus
Assay: Antimicrobial activity against Micrococcus luteus at 5 ug
Type: functional, organism-based
Conditions: not given
Summary of the method: as §2
With `CCC[C@@H](OC(C)=O)C1=C(Br)C(=C(Br)Br)OC1=O` the Activity was “Active”.

Tested on: LNCaP
Assay: Cytotoxicity against human LNCAP cells
Type: functional
Conditions: read-out: ED50 (the source's name)
`CCC[C@@H](OC(C)=O)C1=C(Br)C(=C(Br)Br)OC1=O` showed an EC50 of 2.1 µg/mL (≈ 4.7 µM).

Tested on: KB
Assay: Cytotoxicity against vinblastine-resistant human KB cells
Type: functional
Conditions: read-out: ED50 (the source's name)
Summary of the method: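 The vinblastine-resistant KB-V1 line was tested both with and without added vinblastine in the cultured tumour-cell cytotoxicity panel. Results are reported as ED50.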
`CCC[C@@H](OC(C)=O)C1=C(Br)C(=C(Br)Br)OC1=O` gave an EC50 of 3.5 µg/mL (≈ 7.83 µM).

Tested on: Micrococcus luteus
Assay: Antimicrobial activity against Micrococcus luteus at 10 ug
Type: functional, organism-based
Conditions: not given
Summary of the method: as §2
For `CCC[C@@H](OC(C)=O)C1=C(Br)C(=C(Br)Br)OC1=O`, the Activity was “Active”.

Tested on: Plasmodium falciparum
Assay: Antimalarial activity against chloroquine-sensitive Plasmodium falciparum D6
Type: functional, organism-based
Conditions: not given
Summary of the method: as §3
Work on `CCC[C@@H](OC(C)=O)C1=C(Br)C(=C(Br)Br)OC1=O` yielded an IC50 of 2.2 µg/mL (≈ 4.92 µM).

Tested on: Penicillium oxalicum
Assay: Antimicrobial activity against Penicillium oxalicum at 1 ug
Type: functional
Conditions: read-out: IZ
Summary of the method: as §2
In the case of `CCC[C@@H](OC(C)=O)C1=C(Br)C(=C(Br)Br)OC1=O`, the zone of inhibition at 1 µg/disc is reported as 10 mm.

Tested on: Bacillus subtilis
Assay: Antimicrobial activity against Bacillus subtilis at 5 ug
Type: functional, organism-based
Conditions: not given
Summary of the method: as §2
In the case of `CCC[C@@H](OC(C)=O)C1=C(Br)C(=C(Br)Br)OC1=O`, the Activity is reported as “Active”.

Tested on: Bacillus subtilis
Assay: Antimicrobial activity against Bacillus subtilis at 1 ug
Type: functional, organism-based
Conditions: not given
Summary of the method: as §2
With `CCC[C@@H](OC(C)=O)C1=C(Br)C(=C(Br)Br)OC1=O` the Activity was “Active”.

Tested on: Escherichia coli
Assay: Antimicrobial activity against Escherichia coli at 0.1 ug
Type: functional, organism-based
Conditions: not given
Summary of the method: as §2
With `CCC[C@@H](OC(C)=O)C1=C(Br)C(=C(Br)Br)OC1=O` the Activity was “inactive”.

Tested on: Bacillus subtilis
Assay: Antimicrobial activity against Bacillus subtilis at 10 ug
Type: functional, organism-based
Conditions: not given
Summary of the method: as §2
For `CCC[C@@H](OC(C)=O)C1=C(Br)C(=C(Br)Br)OC1=O`, the Activity was “Active”.

Tested on: not listed separately
Assay: Inhibition of TK assessed as residual activity at 200 ug/ml
Conditions: not given
Summary of the method: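 The enzyme was tyrosine kinase p56lck, with test compounds at 200 μg/mL. The read-out is the remaining enzyme activity.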
With `CCC[C@@H](OC(C)=O)C1=C(Br)C(=C(Br)Br)OC1=O` the Activity was 1.9%.

Tested on: Escherichia coli
Assay: Antimicrobial activity against Escherichia coli at 5 ug
Type: functional, organism-based
Conditions: not given
Summary of the method: as §2
With `CCC[C@@H](OC(C)=O)C1=C(Br)C(=C(Br)Br)OC1=O` the Activity was “Active”.
